Only some compounds are listed: those with a hit (about 2.1% of all), similar ones and a draw of the others.
proKLK7 act: proKLK7 zymogen activators, primary screen, biochemical, fluorescence intensity | purified proKLK7, EDANS-DABCYL substrate fluorescence; 100% is mature enzyme control, 0% vehicle | AID 652039, 2013 | hit rate 0.9% among 370,000 | Kallikrein-7 (Homo sapiens), P49862 | activation, % at 7 µM;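 active = activation above the mean of all tested compounds plus 3 SD, computed per campaign excluding outliers beyond control limits, cut at about 13% in these data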
Target sequence (P49862 whole entry, looked up): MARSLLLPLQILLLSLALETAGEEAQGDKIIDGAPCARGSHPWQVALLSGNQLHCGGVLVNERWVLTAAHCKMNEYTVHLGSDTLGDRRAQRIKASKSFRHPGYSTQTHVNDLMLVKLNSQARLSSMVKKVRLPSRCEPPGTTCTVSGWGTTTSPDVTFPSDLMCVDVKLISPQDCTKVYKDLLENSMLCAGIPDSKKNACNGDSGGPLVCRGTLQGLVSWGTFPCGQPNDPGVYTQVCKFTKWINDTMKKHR
Runt-SMMHC FRET: inhibitors of RUNX1 Runt–CBFb-SMMHC binding, primary screen, biochemical, FRET, Cerulean-Runt, Venus-CBFb-SMMHC, uHTS; Runt-related transcription factor 1 (Homo sapiens) + Core-binding factor subunit beta …; hit rate 0.74% among 220,000; Cerulean-Runt/Venus-CBFb-SMMHC FRET ratio 530/480, 1 h; inhibition, % at 20 µM;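 active = mean inhibition across duplicate retests at 20 µM reaching about 50%, limit read from the data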;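 note: 0% = DMSO wells and 100% = wells with excess untagged CBFb-SMMHC; inhibitors lower the FRET ratio by blocking Runt binding to CBFb-SMMHC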
RanGTP-Impb inh: inhibitors of RanGTP-importin-beta interaction, primary screen, biochemical, FRET, CFP-Ran, YFP-importin-beta, homogeneous; Ran GTPase (GTP-bound) - importin-beta complex; cell-free CFP-Ran/YFP-importin-beta FRET ratio; inhibition, % (test concentration not listed); hit rate 1.1% among 300,000; AID 2216, 2009;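 active = more than half of the replicate wells show a fall in the fluorescence ratio signal beyond about 16%, limit read from the data, passing the limit was not always enough; inconclusive = exactly half of the replicate wells pass the set limit; inactive = fewer than half of replicates pass the limit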;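 note: 0% = DMSO wells and 100% = Ran loaded with GDP instead of GTP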
Runt-CBFb FRET: inhibitors of RUNX1 Runt–CBFb binding, primary screen, biochemical, FRET, Cerulean-Runt, Venus-CBFb, uHTS; AID 1496, 2009; Cerulean-Runt/Venus-CBFb FRET ratio 530/480, 1 h; hit rate 0.46% among 220,000; inhibition, % at 20 µM; Runt-related transcription factor 1 (Homo sapiens) + Core-binding factor subunit beta …;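 active = inhibition over about 50% at 20 µM in the single-dose screen, limit read from the data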;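 note: 0% = DMSO wells and 100% = excess unlabeled CBFb competitor control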
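test system = Cerulean-Runt domain fusion protein, energy donor | probe or stimulus = Venus-CBFb binding partner, 100 nM | incubation = two 1 h room-temperature incubations shielded from light | detection = fluorescence energy transfer, 422 nm excitation, 530/480 nm emission | measure = loss of energy transfer signal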
MEX-5 binding: MEX-5 zinc finger RNA-binding disruptors – biochemical, C. elegans, fluorescence polarization, MLPCN library, primary screen. MEX-5/FITC-TCR2 RNA binding; hits give low values. hit rate 0.38% among 300,000. activity score (negative = inhibition of binding), % at 10 µM. Zinc finger protein mex-5 (Caenorhabditis elegans), Q9XUB2;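 active = inhibition past about -25% in most replicates, and total fluorescence under double the plate's negative control median, limit read from the data; inconclusive = replicates evenly split on the limit, or fluorescence at least double controls; inactive = too little inhibition in most replicates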;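 note: 0% = DMSO and -100% = 5 µM competing unlabeled TCR2 RNA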
Target sequence (Q9XUB2 whole entry, looked up): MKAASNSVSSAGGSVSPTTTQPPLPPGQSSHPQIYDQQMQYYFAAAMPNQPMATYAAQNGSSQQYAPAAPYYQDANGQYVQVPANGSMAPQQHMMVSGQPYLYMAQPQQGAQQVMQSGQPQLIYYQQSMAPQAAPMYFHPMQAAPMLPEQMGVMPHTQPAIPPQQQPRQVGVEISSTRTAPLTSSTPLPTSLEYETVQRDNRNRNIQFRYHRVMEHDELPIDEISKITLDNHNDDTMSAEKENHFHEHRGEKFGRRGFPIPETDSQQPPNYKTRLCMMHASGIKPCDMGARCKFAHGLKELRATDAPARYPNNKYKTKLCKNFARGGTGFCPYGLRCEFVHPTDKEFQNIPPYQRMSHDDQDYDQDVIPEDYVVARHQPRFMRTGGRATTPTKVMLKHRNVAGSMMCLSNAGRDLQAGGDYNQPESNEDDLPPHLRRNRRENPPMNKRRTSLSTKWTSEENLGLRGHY
proKLK7 act conf: proKLK7 zymogen activators, confirmation, biochemical, fluorescence intensity, triplicate; shares compounds with proKLK7 act; purified proKLK7, EDANS-DABCYL substrate fluorescence; scaled: vehicle 0, mature enzyme 100; activation, % at 7 µM; hit rate 68% among 3,200;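 active = activation, as change over the incubation, above the mean of all tested compounds plus 3 SD, cut at about 13% in these data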
EDANS interfere: EDANS-DABCYL substrate optical interference, artefact control for kallikrein-7 zymogen activator project, biochemical, fluorescence intensity, high throughput; hit rate 80% among 3,200; shares compounds with proKLK7 act; no enzyme, 4 h; solvent 0%, active enzyme control 100%; activation, % at 7 µM;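 active = activation above the all-compound mean plus 3 SD, ignoring values outside control-based bounds, cut at about 4.8% in these data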;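 note: value is the 4 h activation minus the activation read at time zero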
K7 EDANS ctr: optically interferes with EDANS-DABCYL fluorescence, kallikrein-7 activator counter-screen | shares compounds with proKLK7 act | EDANS-DABCYL peptide fluorescence interference, no enzyme | EC50, µM | hit rate 20% among 250 | AID 720493;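 active = compounds that raise the fluorescence signal in this interference counterscreen, with EC50 at or below 10 µM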;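 note: intact quenched peptide substrate alone read at 355 nm excitation and 520 nm emission; signal is fluorescence gain from T0 to T4 after four hours at room temperature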
* hit, by the source's call; i = inactive; ? = inconclusive; . = no result shown.

SMILES | proKLK7 act | Runt-SMMHC FRET | RanGTP-Impb inh | Runt-CBFb FRET | MEX-5 binding | proKLK7 act conf | EDANS interfere | others
COc1cc2cc(Oc3ccc4ccc(=O)oc4c3)c(=O)oc2cc1O | 37.3* | 36.3 | 4.8 | 22.1 | 2.0 | 36.4* | 39.8*
Cn1nc(C(=O)N2CCN(c3ccc(F)cc3)CC2)c2c1-c1ccccc1S(=O)(=O)C2 | 0.2 | . | -0.3 | . | -1.1 | . | .
CN1CCN(S(=O)(=O)c2ccc3c4c(cccc24)C(=O)N3)CC1 | 66.3* | 16.4 | 3.6 | 14.1 | -0.7 | 40.9* | 49.0*
CC(=O)Nc1nc2ncccn2c1-c1ccc(F)c(F)c1 | 20.8* | . | . | . | . | 27.0* | 25.7*
CC(C)NC(=O)c1cc2nc(-c3ccco3)cc(C(F)(F)F)n2n1 | 12.5 | 16.6 | 4.4 | 2.2 | -1.9 | . | .
CC1=NCC(C)c2c1[nH]c1ccccc21 (centres undefined) | 30.3* | -14.3 | 0.8 | . | -0.1 | 19.8* | 17.0*
Cc1ccc(-n2c(Cc3cccs3)nnc2SCC(=O)Nc2cccc3ccccc23)cc1 | 0.7 | . | . | . | . | . | .
C[C@H](CO)N1C[C@H](C)[C@@H](CN(C)C(=O)c2ccc(N3CCN(C)CC3)cc2)OCc2cnnn2CCCC1=O | -0.1 | . | . | . | . | . | .
CCN(CC)S(=O)(=O)c1cccc2cc(C(=O)O)c(O)cc12 | 22.4* | -42.2 | -7.5 | -12.3 | -2.5 | 73.6* | 73.0*
COC1=CC(=O)c2c(ccc3ncnc(N)c23)C1=O | 1.8 | . | . | . | . | . | .
N#Cc1ccccc1OCCN1C(=O)c2ccccc2C1=O | 0.1 | 4.4 | -5.9 | -1.6 | 1.9 | . | .
COCCn1c(=S)[nH]c2ccc(N(C)C)cc2c1=O | 48.2* | -56.5 | ? | 6.1 | -2.4 | 76.0* | 74.2*
O=c1oc2ccccc2cc1-c1nc2ccccc2o1 | 88.5* | 37.2 | . | 14.3 | . | 74.2* | 85.8*
CCOC(=O)/C(C#N)=C/c1c(N2CCCCCC2)nc2ccccn2c1=O | 0.8 | . | -2.3 | . | -1.4 | . | .
Cc1nc(C(F)(F)F)ccc1C(=O)N1CCCC1(C)C(=O)NCC(C)C (centres undefined) | 0.3 | . | . | . | . | . | .
CCOc1ccccc1-c1cncc(NC)n1 | 25.4* | . | . | . | . | 17.7* | 16.1*
O=C1Nc2ccccc2/C1=C/c1cnc(-c2ccccc2)[nH]1 | 20.1* | -158.0 | -34.0 | -141.4 | -10.2 | 40.0* | 53.6*
CSc1ncc(CN2CCc3c([nH]c4ccccc34)C2C(C)(C)C)cn1 (centres undefined) | 7.4 | . | 11.6 | . | -2.8 | . | .
COc1ccc(C2C3=C(CCCC3=O)Nc3nc(C(F)(F)F)nn32)cc1OC (centres undefined) | 15.2* | 4.7 | 9.6 | 4.7 | -0.7 | 43.0* | 57.9*
N=C1c2c(cc(=O)n3c2[nH]c2ccccc23)CN1CCN1CCOCC1 | 14.9* | 36.7 | 3.6 | 7.5 | -5.9 | -5.7 | -6.0
COCCN(CCOC)c1cc(C)c(C#N)c2nc3ccccc3n12 | 38.8* | 62.6* | 57.4* | 52.9* | -2.8 | 61.0* | 49.9* | K7 EDANS ctr=i
COc1ccc(OC)c(/C=C/C(=O)OCC(=O)NCc2ccco2)c1 | 22.9* | . | . | . | . | 17.2* | 13.5* | K7 EDANS ctr=>69.5
CC[C@]12c3[nH]c4cc(-c5ccco5)ccc4c3CCN1C(=O)[C@@H](CC(=O)NCC13CC4CC(CC(C4)C1)C3)C[C@@H]2C(=O)N1CCN(C(=O)C2CC2)CC1 | -13.4 | . | . | . | . | . | .
Cc1cccn2c(=O)c3cc(C(=O)NCC4CCCO4)c(=N)n(CC4CCCO4)c3nc12 (centres undefined) | 145.1* | . | 187.7* | . | -2.0 | 32.9* | 42.1*
CCc1ccc(/C=C2\Oc3c(ccc(O)c3CN3CCN(CCO)CC3)C2=O)cc1 | 28.4* | 81.2* | 11.9 | 11.7 | -30.0* | 1.5 | 6.5*
SMILES | proKLK7 act | Runt-SMMHC FRET | RanGTP-Impb inh | Runt-CBFb FRET | MEX-5 binding | proKLK7 act conf | EDANS interfere | others
O=S(=O)(c1cccc(-c2cn3cccnc3n2)c1)N1CCCCCC1 | 5.2 | -2.8 | -0.3 | -1.5 | -6.6 | . | .
Cc1ccc(NC(=O)c2ncn(CC(=O)N3CCN(c4ccccn4)CC3)n2)cc1C | -0.6 | . | . | . | . | . | .
O=C1C(N2CCOCC2)=Cc2cccc3cccc1c23 | -1.2 | . | . | . | . | . | .
CC[C@]12c3[nH]c4cc(-c5ccco5)ccc4c3CCN1C(=O)[C@@H](CC(=O)NCc1ccc(OC)c(OC)c1)C[C@@H]2C(=O)N1CCN(C(=O)C2CC2)CC1 | 122.2* | . | . | . | . | 72.2* | 83.6*
O=C(NC1CCCCN(Cc2ccc(OC(F)(F)F)cc2)C1=O)c1cccc(F)c1 (centres undefined) | -0.4 | . | . | . | . | . | .
Cc1cccn2c(=O)c3cc(C(=O)NC4CCCC4)c(=N)n(CC4CCCO4)c3nc12 (centres undefined) | 81.0* | . | 191.6* | . | 1.0 | -30.5 | -34.0
CC(=O)c1cccc(Nc2cc(C)nc3ccccc23)c1 | -0.1 | 0.0 | 1.5 | 2.1 | 1.3 | . | .
O=C(O)CCC(=O)N1CCN(c2nc(-c3ccccc3)c3ccccc3n2)CC1 | 31.7* | . | 11.8 | . | -1.7 | 7.5 | 8.6*
O=C1Nc2ccc(S(=O)(=O)N3CCOCC3)c3cccc1c23 | 34.5* | 17.3 | 1.3 | 10.8 | 1.0 | 58.4* | 56.6*
CCOc1ccc(-n2c(N)c(-c3nc4ccccc4n3C)c3nc4ccccc4nc32)cc1 | 0.2 | -125.6 | 0.9 | -37.1 | 3.6 | . | .
CCN(CC)CCNc1cc(C)c(C#N)c2nc3ccccc3n12 | 131.7* | . | 11.4 | . | -6.9 | 9.7 | 5.4*
O=c1oc2c(O)cccc2cc1-c1nc2ccccc2[nH]1 | 45.7* | . | 132.6* | . | -24.4 | 75.1* | 67.2*

Screens as filed in PubChem BioAssay.
